Experimental data: the EternaBench riboswitch data

Test system: MS2 coat protein
Assay: apparent Kd, MS2 coat protein; higher = weaker binding; RNA-MaP array; FMN 200 µM where present
Summary of the method: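 Stalled E. coli RNA polymerase produced the designs on Illumina sequencing-chip clusters. SNAP-549-labelled MS2 coat protein was added from 0.7 or 1.5 nM, doubling to 3 µM, without and then with constant ligand, in 100 mM Tris-HCl pH 7.5, 80 mM KCl, 4 mM MgCl2, BSA, DTT, yeast tRNA and Tween-20. The apparent Kd is the median of filtered per-cluster fits of green signal normalised to red-channel RNA signal and control-cluster median Fmax.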

[1] = designed as: OFF switch for flavin mononucleotide, no ligand
[2] = ligand present: flavin mononucleotide, designed as: OFF switch for flavin mononucleotide
[3] = designed as: ON switch for flavin mononucleotide, no ligand
[4] = ligand present: flavin mononucleotide, designed as: ON switch for flavin mononucleotide

| Sequence | apparent Kd [1] [nM] | apparent Kd [2] [nM] | apparent Kd [3] [nM] | apparent Kd [4] [nM] |
| --- | --- | --- | --- | --- |
| UAUUUGCAAGGAUAUGAUUUAAGUAACAUGAGGAUCACCCAUGUUUUUCCGUUGUUAUGUUCAGAAGGUGCGUGAU | 58.6 | 74.9 |  |  |
| UAUUUUAACUAAGGAUAUCUGUAUUUUGUUGAAACAUGAGGAUCACCCAUGUUCAUGAAAUUAUAGGAGAAGGUAGAUGAAUAA |  |  | 6.65 | 4.95 |
| UCAAGUAUGUAGGAUAUCGAUGUCCUUGGACAUCGAGAAGGACGUACAUGAGGAUCACCCAUGUAACUUGCAUG | 219 | 278 |  |  |
| UCACGGGACUGAGGAUAUACAUUUAUUAUUUUUGUAGAAGGCAGAAUGUUAGUUUUUUCACUAUACAUGAGGAUCACCCAUGUU | 27.1 | 19.9 |  |  |
| UCACGGGAUUGAGGAUAUAUAUUAAUUUUUACAAUAGAAGGCAAAUUGUUAGUUUUUUCACUAUACAUGAGGAUCACCCAUGUU | 27.4 | 25.1 |  |  |
| UCACGGGAUUGAGGAUAUAUAUUUAUUAUUUUAAUAGAAGGCAAAGAGUUAGUUUUUUCACUAUACAUGAGGAUCACCCAUGUU | 33.4 | 30.5 |  |  |
| UCACGGUAUGUAGGAUAUGCAUAGCAUUGCUAUGCAGAAGGACAUGAGGAUCACCCAUGUAUGUAUUCCAUACUAAUCCCGUGA | 5.65 | 5.56 |  |  |
| UCAGGCUUCGAGAAGGACAUGAGGAUCACCCAUGUGCGUGUAAAACAGCCAAAAGGCUGCAUCAUGUAGGAUAUCGGAGUCUGC | 279 | 192 |  |  |
| UCAGGUGGAGGAUAUACAGCUCGAUCCUGUAAUAAAACGGCACAUGAGGAUCACCCAUGUAGAAGGCCACAAUA | 25.7 | 126 |  |  |
| UCAUACAUUCGAGGAUAUCGGUGAGAAAUCUUUCGAGAAGGCGAUUCAUGAUUUAUUAUCCUGGACAUGAGGAUCACCCAUGUA |  |  | 85.3 | 65.5 |
| UCAUACAUUCGAGGAUAUCGGUGAUAACUCUAACGAGAAGGCGAUUUAAAACAUAAUGCUGUAGACAUGAGGAUCACCCAUGUA |  |  | 416 | 146 |
| UCAUCAGCGGGCGGGUCGGUUGGACAUGAGGAUCACCCAUGUAGAAGGACCGGUGGACUCCGCCGGUAGGAUAUACAUUUGGUG | 32.1 | 18.9 |  |  |
| UCAUGAAGGAUAGGAUAUGGACAUGAGGAUCACCCAUGUACAUGGGAAUGAAUACUGAAUUUGUACUAGAAGGGUUACAUAAAU | 56.4 | 37 |  |  |
| UCAUGCAUAGCGAUAUGAUCGAGAGAUCAUGUCGCUAAAUUUAGAAGGACAUGAGGAUCACCCAUGUAGGAUAUGGGAGCAUGA |  |  | 43 | 11 |
| UCAUGUUAGCAGGAUAUGCUAUUUAUUUUUUAUGCAGAAGGGCUUACAUGAGGAUCACCCAUGUAUUAAGUUUU | 154 | 19.1 |  |  |
| UCCAAAUCGUAGAAGGGUGACAUGAGGAUCACCCAUGUGCAGCAGCCGUGAAUGGCCAUGCUGCCACAGGAUAUACGAUGGAGU |  |  | 49 | 43 |
| UCCAACCCUGUGAGGAUAUCGUCCAUUUUUUGUUACGAGAAGGCACAUGAGGAUCACCCAUGUUUUUUAUUUUU | 21.9 | 134 |  |  |
| UCCACUGCUGAGAAGGGAUCCGUGUGGUUCGAAUCAGGAUAUCGAUACAGUGCAGCAUGAGGACAUGAGGAUCACCCAUGUAUU |  |  | 16 | 13 |
| UCCCUAAGGCGGACCGACCAUACAUGAGGAUCACCCAUGUCGAGAAGGUGCUCACGGGUGGGUGGCAAGGAUAUCGGGUCGGAA |  |  | 69.8 | 36.5 |
| UCCGGACAUGAGGAUCACCCAUGUCAGGAUAUACCCGAGGCAGCGAACUCGCUAGCCAGUAGAAGGGACAUGGU | 19.8 | 20.8 |  |  |
| UCCGUGGCAUCUCGCGCAUGUCUACAUGAGGAUCACCCAUGUCAGGAUAUACGGAUUGUCGUUCUGUAGAAGGGACAAGGGCUG | 131 | 108 |  |  |

| Sequence | apparent Kd [1] [nM] | apparent Kd [2] [nM] | apparent Kd [3] [nM] | apparent Kd [4] [nM] |
| --- | --- | --- | --- | --- |
| UCCUGGCGAGGAUAUACAAAGAUUUUUUCGUUUUGUUACGAACAUGAGGAUCACCCAUGUAGAAGGUGCUGCUG | 204 | 193 |  |  |
| UCCUUAGCGGUCAGGAUAUACACCCGUUACUCCUUGUAGAAGGGACAUGAGGAUCACCCAUGUACAGUACAUCU | 22.9 | 21 |  |  |
| UCCUUGUCCUGAGGAUAUCCGCGGUUCCCAAAAGGAGAAGGCAGGACAUGAGGAUCACCCAUGUACCCAGAAAACGUGCAGAUU | 9.95 | 46.8 |  |  |
| UCGACCAGCGCCGCUCGAACAUGAGGAUCACCCAUGUACUCCAGAAGGCCGCCCAAGUACGGAGUGGAGGAUAUGGAGGUUCUC |  |  | 39.5 | 25.4 |
| UCGACCGGAGGAUAUCACGUAAAGUACAUGAGGAUCACCCAUGUGUGAUGACUCGAGUCGUGAGAAGGCCGAUAUG | 76.4 | 172 |  |  |
| UCGAGUCAUGAGAAGGGCUGAUGUUACAUGAGGAUCACCCAUGUCAUGGGCAGGAUAUCAUUGACACGGCUGUACCUCUCUUAA |  |  | 107 | 19.3 |
| UCGAUGCUAGGAUAUACUUAUAAAACCACUGUAGAGUCCUCACAUGAGGAUCACCCAUGUAGAAGGAGCAUCUA | 25.9 | 46.4 |  |  |
| UCGCUGCGAGGAUAUACGUGCGCGCGCGCGCGCGCGCGCGUACAUGAGGAUCACCCAUGUAGAAGGCGCGCUGC | 17.1 | 17.1 |  |  |
| UCGGCCGCCGUGAGGAUAUGCCCGCGCGCCCGCGGGCAGAAGGCACAUGAGGAUCACCCAUGUCCCGCGGCACU | 15.4 | 27.4 |  |  |
| UCGGCGCGAGGAUAUACGUUUGCGCUUUUUCGUUUUUGUGUACAUGAGGAUCACCCAUGUAGAAGGCGCGCCGC | 16.4 | 19.8 |  |  |
| UCGUACAUUCGAGGAUAUCGGUGAUAAAUAAUACGAGAAGGCGAUUGUGGGAAUAACGCCUUAGACAUGAGGAUCACCCAUGUA |  |  | 72.4 | 62.6 |
| UCGUCCAUGUCAGGAUAUGGCGGUAAAGAAAGGCUAGAAGGGACAUGAGGAUCACCCAUGUGCUCUUACGUGCACGGGCUGCGC | 6.47 | 8.18 |  |  |
| UCGUUAUAUGAAGGAUAUACUUAACAUGAGGAUCACCCAUGUGGUGUUGUGAGUGAGUGAGUUUAGUAGAAGGUCAAUUCUUUU | 212 | 214 |  |  |
| UCGUUGUCAGGAUAUCGUUAAUUUAGUUGUUUGUAUUAGUUCGAGAAGGGACAUGAGGAUCACCCAUGUUUGCU | 30.1 | 70.9 |  |  |
| UCUACGCGAAUCAAGAUGGAUAGCACAUGAGGAUCACCCAUGUAGGAUAUGCUACACAAAGUGUAGCAGAAGGACAAGCGUAGA | 26.5 | 38.3 |  |  |
| UCUAUAUAGAUUCAUCAAUACAGUAAGGAUAUGAGAUACAUGAGGAUCACCCAUGUGCAUGUGGAUUAGAAGGUACAAUUAACU | 60 | 46.3 |  |  |
| UCUAUCAGAGGAUAUACAUGAGGAUCACCCAUGUCAGUCGAACGGGAUGGAAGGUUAGGUAGAAGGUUGUAGAU | 39.8 | 41.2 |  |  |
| UCUCGUUUCGCAGGAUAUGCUGGUCGGUCAUAAACCGGCCACAUGAGGAUCACCCAUGUGCCACAGCAGAAGGGUGACACUAGA |  |  | 543 | 59 |
| UCUGAUUGGUGAGGAUAUACAUAAUUUAUAACUGUAGAAGGCACAAACCUCAAGACAUGAGGAUCACCCAUGUGGUAUUUAGAU | 285 | 475 |  |  |
| UCUGCCGCCGUGAGGAUAUGCCCGCGCGCCCGCGGGCAGAAGGCACAUGAGGAUCACCCAUGUCCCGCGGCUUU | 15.1 | 39.5 |  |  |
| UCUGGUCGAGGAUAUACAAUCGUGCUUCGGCACGUAAGAUCACAUGAGGAUCACCCAUGUAGAAGGUGACCAGA | 27.1 | 131 |  |  |
